Data reported in ChEMBL document CHEMBL4396871, “Leveraging a Low-Affinity Diazaspiro Orthosteric Fragment to Reduce Dopamine D3 Receptor (D3R) Ligand Promiscuity across Highly Conserved Aminergic G-Protein-Coupled Receptors (GPCRs)” (J Med Chem, 2019).

How the values were obtained:
[1] = target: 5-hydroxytryptamine receptor 1B (Homo sapiens, UniProt P28222); assay: Displacement of [3H]-5-CT from recombinant human 5HT1B receptor stably expressed in HEK cell membranes measured after 90 mins by microbeta scintillation counting method
Chain of 5-hydroxytryptamine receptor 1B (P28222 whole entry): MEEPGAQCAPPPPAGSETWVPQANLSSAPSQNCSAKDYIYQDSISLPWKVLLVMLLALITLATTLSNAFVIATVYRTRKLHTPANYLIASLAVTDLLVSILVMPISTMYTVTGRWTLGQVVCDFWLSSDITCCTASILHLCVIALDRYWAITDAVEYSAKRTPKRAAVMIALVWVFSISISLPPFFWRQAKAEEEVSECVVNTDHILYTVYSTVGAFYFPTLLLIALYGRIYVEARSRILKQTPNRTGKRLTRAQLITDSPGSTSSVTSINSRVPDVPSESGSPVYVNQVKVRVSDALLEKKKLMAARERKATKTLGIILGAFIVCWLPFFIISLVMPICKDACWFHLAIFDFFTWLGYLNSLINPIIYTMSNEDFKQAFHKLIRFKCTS

[2] = target: T1, 5-hydroxytryptamine receptor 2A (Homo sapiens, UniProt P28223); assay: Displacement of [3H]-ketanserin from 5HT2A receptor (unknown origin) measured after 90 mins by microbeta scintillation counting method
T1 sequence (P28223 whole entry): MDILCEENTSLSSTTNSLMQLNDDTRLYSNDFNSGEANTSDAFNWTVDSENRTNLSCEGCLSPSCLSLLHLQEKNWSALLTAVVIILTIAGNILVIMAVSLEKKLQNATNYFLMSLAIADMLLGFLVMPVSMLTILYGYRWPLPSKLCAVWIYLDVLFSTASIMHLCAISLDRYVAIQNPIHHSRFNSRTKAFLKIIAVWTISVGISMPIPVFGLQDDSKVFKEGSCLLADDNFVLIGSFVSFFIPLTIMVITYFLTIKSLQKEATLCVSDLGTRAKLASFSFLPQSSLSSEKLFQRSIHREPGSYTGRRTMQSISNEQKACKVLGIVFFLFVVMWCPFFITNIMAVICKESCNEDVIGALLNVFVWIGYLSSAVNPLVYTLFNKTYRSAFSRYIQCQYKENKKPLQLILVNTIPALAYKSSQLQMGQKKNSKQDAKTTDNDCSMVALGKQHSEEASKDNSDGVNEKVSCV

[3] = target: 5-hydroxytryptamine receptor 2C (Homo sapiens, UniProt P28335); assay: Displacement of [3H]-mesulergine from recombinant human 5HT2C receptor transiently expressed in HEKT cell membranes measured after 90 mins by microbeta scintillation counting method
Histamine H3 receptor [4] = target: T2, Histamine H3 receptor (Homo sapiens, UniProt Q9Y5N1); assay: Displacement of [3H]-alpha-methylhistamine from human histamine H3 receptor stably expressed in HEK Flp-In cells at 10 uM after 90 mins by microbeta scintillation counting method relative to control; format: cell-based
T2 sequence (Q9Y5N1 whole entry): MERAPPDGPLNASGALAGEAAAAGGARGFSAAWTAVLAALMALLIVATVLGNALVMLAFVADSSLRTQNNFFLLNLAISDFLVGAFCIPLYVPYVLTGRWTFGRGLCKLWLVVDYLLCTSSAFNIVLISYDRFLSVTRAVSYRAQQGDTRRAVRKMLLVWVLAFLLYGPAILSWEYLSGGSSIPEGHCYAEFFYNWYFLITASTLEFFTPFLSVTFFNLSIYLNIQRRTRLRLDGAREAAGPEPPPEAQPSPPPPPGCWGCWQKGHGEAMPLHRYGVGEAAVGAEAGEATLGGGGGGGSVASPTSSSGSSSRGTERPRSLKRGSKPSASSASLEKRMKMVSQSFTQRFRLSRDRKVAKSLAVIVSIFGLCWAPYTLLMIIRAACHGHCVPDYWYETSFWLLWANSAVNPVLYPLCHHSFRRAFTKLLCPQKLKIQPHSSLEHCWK
In short: (§1)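 Primary screen at 10 μM compound, expressed as % receptor inhibition, from at least three experiments.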

[5] = target: T3, Alpha-2B adrenergic receptor (Homo sapiens, UniProt P18089); assay: Displacement of [3H]-rauwolscine from recombinant human alpha2B adrenergic receptor transiently expressed in HEKT cells measured after 90 mins by microbeta scintillation counting method; format: cell-based
T3 sequence (P18089 whole entry): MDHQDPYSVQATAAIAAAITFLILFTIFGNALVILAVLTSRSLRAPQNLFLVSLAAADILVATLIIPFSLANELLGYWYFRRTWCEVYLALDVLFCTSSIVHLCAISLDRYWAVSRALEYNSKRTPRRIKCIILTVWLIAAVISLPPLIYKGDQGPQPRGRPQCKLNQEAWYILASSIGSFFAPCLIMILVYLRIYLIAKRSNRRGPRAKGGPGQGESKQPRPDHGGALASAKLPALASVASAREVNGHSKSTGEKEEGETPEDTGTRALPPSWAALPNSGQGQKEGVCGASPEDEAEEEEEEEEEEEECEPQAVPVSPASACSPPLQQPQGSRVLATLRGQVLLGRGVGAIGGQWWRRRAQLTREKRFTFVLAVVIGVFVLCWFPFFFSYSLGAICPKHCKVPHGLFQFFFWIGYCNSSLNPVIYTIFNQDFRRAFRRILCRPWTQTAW

[6] = target: Sodium-dependent noradrenaline transporter (Homo sapiens, UniProt P23975); assay: Displacement of [3H]-nisoxetine from recombinant human NET stably expressed in HEK cells at 10 uM measured after 90 mins by microbeta scintillation counting method relative to control; format: cell-based; in short: as §1
Chain of Sodium-dependent noradrenaline transporter (P23975 whole entry): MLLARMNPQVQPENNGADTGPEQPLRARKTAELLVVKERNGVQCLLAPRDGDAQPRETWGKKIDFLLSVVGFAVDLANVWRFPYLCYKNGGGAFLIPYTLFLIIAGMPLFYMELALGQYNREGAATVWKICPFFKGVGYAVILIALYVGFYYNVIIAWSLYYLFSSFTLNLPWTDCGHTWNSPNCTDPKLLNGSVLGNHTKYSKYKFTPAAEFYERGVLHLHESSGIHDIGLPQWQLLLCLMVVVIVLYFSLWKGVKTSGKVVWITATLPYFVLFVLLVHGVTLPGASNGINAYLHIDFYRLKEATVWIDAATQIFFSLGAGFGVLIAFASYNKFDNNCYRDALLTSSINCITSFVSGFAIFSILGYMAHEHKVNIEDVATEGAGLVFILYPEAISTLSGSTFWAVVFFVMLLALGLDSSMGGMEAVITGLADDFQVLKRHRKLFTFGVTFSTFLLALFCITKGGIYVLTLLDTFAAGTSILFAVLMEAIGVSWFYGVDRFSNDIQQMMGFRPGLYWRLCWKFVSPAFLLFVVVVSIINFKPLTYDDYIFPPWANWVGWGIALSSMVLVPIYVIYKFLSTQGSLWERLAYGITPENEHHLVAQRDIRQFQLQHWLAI

D(4) dopamine receptor = D(4) dopamine receptor (Homo sapiens, UniProt P21917); assay: Displacement of [3H]N-methylspiperone from recombinant human D4 receptor stably expressed in HEK cell membranes measured after 90 mins by microbeta scintillation counting method
Chain of D(4) dopamine receptor (P21917 whole entry): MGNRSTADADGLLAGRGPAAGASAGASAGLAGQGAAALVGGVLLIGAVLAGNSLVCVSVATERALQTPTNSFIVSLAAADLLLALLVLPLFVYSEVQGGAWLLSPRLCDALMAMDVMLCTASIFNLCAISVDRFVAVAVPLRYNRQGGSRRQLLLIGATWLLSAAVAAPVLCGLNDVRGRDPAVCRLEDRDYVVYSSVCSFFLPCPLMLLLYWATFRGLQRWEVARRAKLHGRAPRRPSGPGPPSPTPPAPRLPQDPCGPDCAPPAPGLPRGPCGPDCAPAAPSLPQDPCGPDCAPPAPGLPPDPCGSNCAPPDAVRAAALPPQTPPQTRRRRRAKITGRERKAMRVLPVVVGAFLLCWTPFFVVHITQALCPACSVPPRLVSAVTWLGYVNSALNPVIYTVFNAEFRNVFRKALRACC

D(1B) dopamine receptor = D(1B) dopamine receptor (Homo sapiens, UniProt P21918); assay: Displacement of [3H]-SCH23390 from recombinant human D5 receptor transiently expressed in HEK cell membranes at 10 uM measured after 90 mins by microbeta scintillation counting method relative to control; in short: as §1
Chain of D(1B) dopamine receptor (P21918 whole entry): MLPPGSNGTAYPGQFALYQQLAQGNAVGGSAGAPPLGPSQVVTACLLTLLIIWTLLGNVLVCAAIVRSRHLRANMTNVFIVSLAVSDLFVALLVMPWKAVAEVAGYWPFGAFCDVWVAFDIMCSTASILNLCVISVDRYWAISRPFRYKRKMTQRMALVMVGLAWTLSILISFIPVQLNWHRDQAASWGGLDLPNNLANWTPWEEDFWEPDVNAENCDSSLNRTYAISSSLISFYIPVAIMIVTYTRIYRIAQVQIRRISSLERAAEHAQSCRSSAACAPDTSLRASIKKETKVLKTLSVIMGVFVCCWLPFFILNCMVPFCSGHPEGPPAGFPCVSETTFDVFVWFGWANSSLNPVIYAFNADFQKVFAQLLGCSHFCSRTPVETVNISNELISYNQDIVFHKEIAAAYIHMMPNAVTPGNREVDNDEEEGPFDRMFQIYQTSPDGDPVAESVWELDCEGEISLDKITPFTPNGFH

[7] = target: T1, 5-hydroxytryptamine receptor 2A; assay: Displacement of [3H]-ketanserin from 5HT2A receptor (unknown origin) at 10 uM measured after 90 mins by microbeta scintillation counting method relative to control; in short: as §1
Histamine H3 receptor [8] = target: T2, Histamine H3 receptor; assay: Displacement of [3H]-alpha-methylhistamine from human histamine H3 receptor stably expressed in HEK Flp-In cells after 90 mins by microbeta scintillation counting method; format: cell-based
[9] = target: Muscarinic acetylcholine receptor M3 (Homo sapiens, UniProt P20309); assay: Displacement of [3H]-QNB/[3H]-NMS from human muscarinic M3 receptor expressed in stable CHO cells after 90 mins by microbeta scintillation counting method; format: cell-based
Chain of Muscarinic acetylcholine receptor M3 (P20309 whole entry): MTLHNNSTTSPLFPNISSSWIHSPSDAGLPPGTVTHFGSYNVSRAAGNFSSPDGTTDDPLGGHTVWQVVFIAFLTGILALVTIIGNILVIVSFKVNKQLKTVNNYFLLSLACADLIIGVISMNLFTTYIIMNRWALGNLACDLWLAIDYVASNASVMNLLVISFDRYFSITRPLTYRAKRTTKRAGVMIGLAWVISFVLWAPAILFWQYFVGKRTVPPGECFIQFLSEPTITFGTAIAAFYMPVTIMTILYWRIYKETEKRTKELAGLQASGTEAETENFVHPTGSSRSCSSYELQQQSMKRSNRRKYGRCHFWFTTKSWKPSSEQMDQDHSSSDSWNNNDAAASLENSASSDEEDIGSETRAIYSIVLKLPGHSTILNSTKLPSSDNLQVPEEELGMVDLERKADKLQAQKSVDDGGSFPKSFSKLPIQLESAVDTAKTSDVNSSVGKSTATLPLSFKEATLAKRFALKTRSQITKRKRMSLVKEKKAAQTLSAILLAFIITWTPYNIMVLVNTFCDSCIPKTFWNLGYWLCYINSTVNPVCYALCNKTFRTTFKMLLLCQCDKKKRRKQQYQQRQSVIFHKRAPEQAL

[10] = target: T3, Alpha-2B adrenergic receptor; assay: Displacement of [3H]-rauwolscine from recombinant human alpha2B adrenergic receptor transiently expressed in HEKT cells at 10 uM measured after 90 mins by microbeta scintillation counting method relative to control; format: cell-based; conditions: probe [3H]-rauwolscine
[11] = target: Neuronal acetylcholine receptor; alpha3/beta4 (Homo sapiens, UniProt P30926+P32297); assay: Displacement of [3H]-epibatidine from recombinant human alpha3beta4 nACHR stably expressed in HEK cells measured after 90 mins by microbeta scintillation counting method; format: cell-based
Chain of Neuronal acetylcholine receptor; alpha3/beta4 (P30926 whole entry): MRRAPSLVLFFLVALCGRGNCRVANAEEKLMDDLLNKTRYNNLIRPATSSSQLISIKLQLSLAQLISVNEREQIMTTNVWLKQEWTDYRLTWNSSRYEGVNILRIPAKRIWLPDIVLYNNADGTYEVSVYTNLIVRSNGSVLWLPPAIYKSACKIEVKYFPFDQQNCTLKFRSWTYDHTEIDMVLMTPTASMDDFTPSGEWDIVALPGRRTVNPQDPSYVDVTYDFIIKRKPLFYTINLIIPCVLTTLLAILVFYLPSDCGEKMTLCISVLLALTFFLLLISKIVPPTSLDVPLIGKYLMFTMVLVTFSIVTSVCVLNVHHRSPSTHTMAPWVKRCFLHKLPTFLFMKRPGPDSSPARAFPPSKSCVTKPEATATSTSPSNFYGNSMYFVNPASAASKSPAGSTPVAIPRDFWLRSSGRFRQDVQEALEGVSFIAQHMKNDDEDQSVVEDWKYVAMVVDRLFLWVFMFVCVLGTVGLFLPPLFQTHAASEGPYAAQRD
Chain of Neuronal acetylcholine receptor; alpha3/beta4 (P32297 whole entry): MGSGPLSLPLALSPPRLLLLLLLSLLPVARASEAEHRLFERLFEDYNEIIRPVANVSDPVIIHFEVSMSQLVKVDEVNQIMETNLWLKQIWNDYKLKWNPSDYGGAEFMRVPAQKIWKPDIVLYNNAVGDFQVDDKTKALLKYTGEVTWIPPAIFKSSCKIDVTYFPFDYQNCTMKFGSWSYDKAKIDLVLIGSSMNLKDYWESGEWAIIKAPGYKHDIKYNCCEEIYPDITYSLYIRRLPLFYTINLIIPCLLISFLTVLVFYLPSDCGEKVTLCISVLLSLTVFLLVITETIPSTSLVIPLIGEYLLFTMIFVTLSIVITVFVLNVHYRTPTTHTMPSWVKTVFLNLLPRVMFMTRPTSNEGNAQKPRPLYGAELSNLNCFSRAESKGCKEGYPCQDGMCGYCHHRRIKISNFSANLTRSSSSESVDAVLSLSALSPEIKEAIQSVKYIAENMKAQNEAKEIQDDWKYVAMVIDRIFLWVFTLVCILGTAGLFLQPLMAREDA

Ki [1] | Ki [2] | Ki [3] | inhibition (Histamine H3 receptor [4]) | Ki [5] | inhibition [6] | Ki (D(4) dopamine receptor) | inhibition (D(1B) dopamine receptor) | inhibition [7] | Ki (Histamine H3 receptor [8]) | Ki [9] | inhibition at […], 10 µM [10] | Ki [11] | Compound
2030 nM | 1410 nM | 159 nM | < 50% | 241 nM | < 50% | 721 nM | – | – | – | – | – | – | COc1ccccc1N1CCN(CCCSc2nnc(-c3ccccc3)n2C)CC1
– | – | – | – | – | – | – | < 50% | < 50% | 509 nM | 514 nM | < 50% | 8520 nM | COc1ccccc1N1CCC2(CCN(CCCSc3nnc(-c4ccccc4)n3C)CC2)CC1
